The record followed here is ChEMBL document CHEMBL1140035, “4"-Benzoylureido-TSAO derivatives as potent and selective non-nucleoside HCMV inhibitors. Structure-activity relationship and mechanism of antiviral action” (J Med Chem, 2008).

Data set [1] deals with Human betaherpesvirus 5. The experiment in a line: Antiviral activity against HCMV Davis in HEL cells assessed as reduction of virus-induced cytopathogenicity after 7 days. The following applies: Human betaherpesvirus 5, Davis, 168 h. In kind it is functional, organism-based. The procedure, abridged: (§1)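 Confluent HEL fibroblasts were infected with strain AD-169 or Davis at 100 PFU/well. After 2 h, residual virus was removed and medium with serial compound concentrations was added, in duplicate. Plates were held 7 days at 37 °C, fixed with ethanol, and scored microscopically for virus-induced cytopathicity. EC50 is the concentration reducing cytopathicity by 50%.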
(In general: Damage to the host cells serves as the signal in cytopathic effect assays.)

For data set [2], the system named is Human betaherpesvirus 5. Nature of the data set: Antiviral activity against HCMV AD169 in HEL cells assessed as reduction of virus-induced cytopathogenicity after 7 days. In kind it is functional, organism-based. To be noted: Human betaherpesvirus 5, AD169, HEL, 168 h. Put shortly: as §1
A short description of data set [3]: Cytotoxicity against HEL cells assessed as alteration in cell morphology after 3 days. It counts as cell-based. To be noted: human. Put shortly:
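Minimum cytotoxic concentration: the lowest compound concentration causing a microscopically detectable alteration of HEL cell morphology.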

The nature of data set [4]: Cytotoxicity against HEL cells assessed as reduction in cell growth after 3 days. In kind it is cell-based. To be noted: human. The procedure, abridged:
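HEL cells were seeded at 5 × 10³ cells/well and allowed to proliferate for 24 h. Compound-containing medium was then added at several concentrations for 3 days at 37 °C. Cells were counted with a Coulter counter. CC50, the concentration reducing cell growth by 50% versus untreated controls, was read from plots of cell number (% of control) against concentration.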

In data set [5] the test system is Human betaherpesvirus 5. The experiment in a line: Antiviral activity against ganciclovir-resistant HCMV with DNA polymerase mutant in HEL cells assessed as reduction of virus-induced cytopathogenicity. In kind it is functional, organism-based. The following applies: Human betaherpesvirus 5, HEL. The procedure, abridged:
(§2)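 Resistant mutants raised in vitro by serial passage of HCMV AD-169 under rising drug concentrations. Confluent HEL fibroblasts infected at 100 PFU/well for 2 h, then the inoculum was removed. Cells were kept with serial compound concentrations in duplicate for 7 days at 37 °C. After ethanol fixation, cytopathicity was scored microscopically. EC50 is the concentration halving virus-induced cytopathicity.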

Data set [6] concerns Human betaherpesvirus 5. Nature of the data set: Antiviral activity against (S)-3-hydroxy-2-phosphonomethoxypropyl cytosine-resistant HCMV with DNA polymerase mutant in HEL cells assessed as reduction of virus-induced cytopathogenicity. In kind it is functional, organism-based. To be noted: Human betaherpesvirus 5, HEL. Put shortly:
as §2

Data set [7] relates to Human betaherpesvirus 5. Nature of the data set: Antiviral activity against (S)-3-hydroxy-2-phosphonomethoxypropyl adenine-resistant HCMV with DNA polymerase mutant in HEL cells assessed as reduction of virus-induced cytopathogenicity. It counts as functional, organism-based. To be noted: Human betaherpesvirus 5, HEL. The procedure, abridged: as §2
Data set [8] deals with Human betaherpesvirus 5. The experiment in a line: Antiviral activity against foscarnet-resistant HCMV with DNA polymerase mutant in HEL cells assessed as reduction of virus-induced cytopathogenicity. In kind it is functional, organism-based. To be noted: Human betaherpesvirus 5, HEL. The procedure, abridged:
as §2

Data set [9] has as its system Human betaherpesvirus 5. Nature of the data set: Antiviral activity against acyclovir-resistant HCMV with DNA polymerase mutant in HEL cells assessed as reduction of virus-induced cytopathogenicity. In kind it is functional, organism-based. The following applies: Human betaherpesvirus 5, HEL. The procedure, abridged:
as §2

In data set [10] the test system is Human betaherpesvirus 5. The experiment in a line: Antiviral activity against HCMV 6 with […] mutation in HEL cells assessed as reduction of virus-induced cytopathogenicity. In kind it is functional, organism-based. The following applies: Human betaherpesvirus 5, HEL. The procedure, abridged:
(§3)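 Drug-resistant HCMV clinical isolates from immunocompromised patients, carrying UL97 and/or DNA polymerase mutations. Confluent HEL fibroblasts infected at 100 PFU/well for 2 h, then residual virus was removed. Medium with serial compound concentrations added in duplicate for 7 days at 37 °C. After ethanol fixation, cytopathicity was scored microscopically. EC50 is the concentration reducing cytopathicity by 50%.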

For data set [11], the system named is Human betaherpesvirus 5. Nature of the data set: Antiviral activity against HCMV 521 with […] and DNA polymerase mutation in HEL cells assessed as reduction of virus-induced cytopathogenicity. It counts as functional, organism-based. To be noted: Human betaherpesvirus 5, HEL. The procedure, abridged: as §3
In data set [12] the test system is Human betaherpesvirus 5. The experiment in a line: Antiviral activity against HCMV 530 with […] and DNA polymerase mutation in HEL cells assessed as reduction of virus-induced cytopathogenicity. In kind it is functional, organism-based. The following applies: Human betaherpesvirus 5, HEL. Put shortly:
as §3

The EC50 is the concentration at which the effect is half-maximal. In general, CC50 refers to the concentration at which the toxic effect on the cells reaches its halfway point.

Values after ≈ are worked out from the molar mass of the structure shown. Bounds are passed on as bounds.

`Cc1cn([C@@H]2O[C@H](CO[Si](C)(C)C(C)(C)C)[C@@]3(OS(=O)(=O)C=C3NC(=O)NC(=O)c3ccccc3)[C@H]2O)c(=O)n(C)c1=O`: the EC50 with Human betaherpesvirus 5 [1] and with Human betaherpesvirus 5 [2] was over 100 µM in each case. In addition, the MCC at 72 h in data set [3] was over 100 µM. In addition, the half-maximal cytotoxic concentration (CC50) at 72 h in data set [4] turned out to be 22 µM.

Consider `Nc1nc(N)c2ncn(CCOCP(=O)(O)O)c2n1` [PMEDAP], for which the EC50 was found to be 1.6 µg/mL (≈ 5.55 µM) in the data set on Human betaherpesvirus 5 [5]; 5.2 µg/mL (≈ 18 µM) with Human betaherpesvirus 5 [6]; 2.8 µg/mL (≈ 9.72 µM) in the data set on Human betaherpesvirus 5 [7]; 44 µg/mL (≈ 153 µM) in the data set on Human betaherpesvirus 5 [8]; 38 µg/mL (≈ 132 µM) with Human betaherpesvirus 5 [9]; 26 µg/mL (≈ 90.2 µM) in the data set with Human betaherpesvirus 5 [10]. Moreover, the concentration giving a half-maximal response (EC50) in the data set on Human betaherpesvirus 5 [11] amounted to 6.7 µg/mL (≈ 23.2 µM); in the data set on Human betaherpesvirus 5 [12], 12 µg/mL (≈ 41.6 µM).

`CCOC(=O)CNC(=O)NC1=CS(=O)(=O)O[C@@]12[C@@H](CO[Si](C)(C)C(C)(C)C)O[C@@H](n1cc(C)c(=O)n(C)c1=O)[C@@H]2O[Si](C)(C)C(C)(C)C`: the EC50 in the data set with Human betaherpesvirus 5 [1] and in the data set with Human betaherpesvirus 5 [2] was over 3.2 µM in each case. The MCC at 72 h in [3] was determined as 16 µM. In addition, in [4], the CC50 at 72 h stood at 13 µM.

Take `CC(=O)O[C@H]1[C@H](n2cc(C)c(=O)n(C)c2=O)O[C@H](COC(=O)c2ccccc2)[C@@]12OS(=O)(=O)C=C2NC(=O)NC(=O)c1ccccc1`: the half-maximal effective concentration (EC50) with Human betaherpesvirus 5 [1] and in the data set on Human betaherpesvirus 5 [2] was over 100 µM throughout. The MCC at 72 h in data set [3] is over 100 µM. In data set [4], the CC50 at 72 h is over 100 µM.

For the compound `CC(=O)N[C@@H]1O[C@H](CO[Si](C)(C)C(C)(C)C)[C@@]2(OS(=O)(=O)C=C2NC(=O)NC(=O)c2ccccc2)[C@H]1O[Si](C)(C)C(C)(C)C`, the concentration for a half-maximal effect (EC50) with Human betaherpesvirus 5 [1] and with Human betaherpesvirus 5 [2] was over 20 µM throughout. In addition, the MCC at 72 h in data set [3] was 100 µM. Moreover, the 50% cytotoxic concentration (CC50) at 72 h in [4] was over 100 µM.

With `CCNC(=O)NC1=CS(=O)(=O)O[C@@]12[C@@H](CO[Si](C)(C)C(C)(C)C)O[C@@H](n1cc(C)c(=O)n(C)c1=O)[C@@H]2O[Si](C)(C)C(C)(C)C`, the results for the EC50 in the data set on Human betaherpesvirus 5 [1] and in the data set with Human betaherpesvirus 5 [2] were 2 µM and 1.8 µM, respectively. Further, the MCC at 72 h in [3] is at least 3.2 µM. Further, in [4], the CC50 at 72 h was found to be 10 µM.

Take `Cc1cn([C@@H]2O[C@H](CO)[C@@]3(OS(=O)(=O)C=C3NC(=O)NC(=O)c3ccccc3)[C@H]2O[Si](C)(C)C(C)(C)C)c(=O)n(C)c1=O`: the EC50 in the data set on Human betaherpesvirus 5 [1] and in the data set with Human betaherpesvirus 5 [2] was over 4 µM in each case. Besides, in data set [3], the MCC at 72 h was 20 µM. The CC50 at 72 h in data set [4] was found to be 16 µM.

`CCOC(=O)NC(=O)NC1=CS(=O)(=O)O[C@@]12[C@@H](CO[Si](C)(C)C(C)(C)C)O[C@@H](n1cc(C)c(=O)n(C)c1=O)[C@@H]2O[Si](C)(C)C(C)(C)C`: the values for the concentration giving a half-maximal response (EC50) in the data set on Human betaherpesvirus 5 [1] and in the data set with Human betaherpesvirus 5 [2] were 2.8 µM and 2.3 µM, respectively. The MCC at 72 h in data set [3] was found to be 10 µM. Besides, the CC50 at 72 h in data set [4] amounted to 14 µM.

In the case of `Cc1cn([C@@H]2O[C@H](CO[Si](C)(C)C(C)(C)C)[C@@]3(OS(=O)(=O)C=C3NC(N)=O)[C@H]2O[Si](C)(C)C(C)(C)C)c(=O)n(C)c1=O`, the EC50 in the data set on Human betaherpesvirus 5 [1] is 2 µM; with Human betaherpesvirus 5 [2], over 3.2 µM. Further, the MCC at 72 h in [3] is 16 µM. Further, in data set [4], the CC50 at 72 h turned out to be 11 µM.

As for `Cc1cn([C@@H]2O[C@H](CO[Si](C(C)C)(C(C)C)C(C)C)[C@@]3(OS(=O)(=O)C=C3NC(=O)NC(=O)c3ccccc3)[C@H]2O[Si](C)(C)C(C)(C)C)c(=O)n(C)c1=O`, the results for the EC50 with Human betaherpesvirus 5 [1] and with Human betaherpesvirus 5 [2] were 4.2 µM and 6.3 µM, respectively. Also, the MCC at 72 h in [3] was at least 100 µM. The CC50 at 72 h in data set [4] is over 100 µM.

On to `CC(C)(C)[Si](C)(C)OCCC1(CO[Si](C)(C)C(C)(C)C)OS(=O)(=O)C=C1NC(=O)NC(=O)c1ccccc1` (stereo unspecified), for which the EC50 in the data set on Human betaherpesvirus 5 [1] and with Human betaherpesvirus 5 [2] was over 100 µM each time. For the same compound, in data set [3], the MCC at 72 h is over 100 µM. Also, in data set [4], the 50% cytotoxic concentration (CC50) at 72 h is over 100 µM.

In the case of `Nc1nc2c(ncn2COCCO)c(=O)[nH]1` [ACYCLOVIR], the half-maximal effective concentration (EC50) in the data set with Human betaherpesvirus 5 [5] was determined as 4.8 µg/mL (≈ 21.3 µM); in the data set on Human betaherpesvirus 5 [6], 12 µg/mL (≈ 53.3 µM); in the data set with Human betaherpesvirus 5 [7], 7.9 µg/mL (≈ 35.1 µM); with Human betaherpesvirus 5 [8] it was 173 µg/mL (≈ 768 µM); in the data set with Human betaherpesvirus 5 [9] it was 130 µg/mL (≈ 577 µM); with Human betaherpesvirus 5 [10], 91 µg/mL (≈ 404 µM). In addition, the EC50 in the data set with Human betaherpesvirus 5 [11] worked out at 7.7 µg/mL (≈ 34.2 µM); with Human betaherpesvirus 5 [12], 22 µg/mL (≈ 97.7 µM).
